Test results: ChEMBL document CHEMBL3864121, “Development of ebsulfur analogues as potent antibacterials against methicillin-resistant Staphylococcus aureus” (Bioorg Med Chem, 2016)
Values after ≈ are worked out from the molar mass of the structure shown. Active and inactive are the calls of the source. No cut-off for these calls is given here.

Columns and labels:
Staphylococcus aureus [1] = test: Antibacterial activity against methicillin-sensitive Staphylococcus aureus ATCC 6538 measured after overnight incubation by broth double-dilution method; type: functional
Summary of the method: (§1)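 MIC by broth double-dilution in liquid Mueller-Hinton medium. Values are reported in µg/mL.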

Staphylococcus aureus [2] = test: Antibacterial activity against methicillin-sensitive Staphylococcus aureus ATCC 25923 measured after overnight incubation by broth double-dilution method; type: functional; summary of the method: as §1
Staphylococcus aureus [3] = test: Antibacterial activity against methicillin-sensitive Staphylococcus aureus ATCC 29213 measured after overnight incubation by broth double-dilution method; type: functional; summary of the method: as §1
Staphylococcus aureus [4] = test: Antibacterial activity against methicillin-resistant Staphylococcus aureus ATCC 33591 measured after overnight incubation by broth double-dilution method; type: functional; summary of the method: as §1
Staphylococcus aureus [5] = test: Antibacterial activity against methicillin-resistant Staphylococcus aureus 1 measured after overnight incubation by broth double-dilution method; type: functional; summary of the method: as §1
Staphylococcus aureus [6] = test: Antibacterial activity against methicillin-resistant Staphylococcus aureus 2 measured after overnight incubation by broth double-dilution method; type: functional; summary of the method: as §1
Staphylococcus aureus [7] = test: Antibacterial activity against methicillin-resistant Staphylococcus aureus BRS3 measured after overnight incubation by broth double-dilution method; type: functional; summary of the method: as §1
Staphylococcus aureus [8] = test: Antibacterial activity against methicillin-resistant Staphylococcus aureus C1 measured after overnight incubation by broth double-dilution method; type: functional; summary of the method: as §1
Staphylococcus aureus [9] = test: Antibacterial activity against methicillin-resistant Staphylococcus aureus C2 measured after overnight incubation by broth double-dilution method; type: functional; summary of the method: as §1
Staphylococcus aureus [10] = test: Antibacterial activity against methicillin-resistant Staphylococcus aureus C7 measured after overnight incubation by broth double-dilution method; type: functional; summary of the method: as §1
Staphylococcus aureus [11] = test: Antibacterial activity against methicillin-resistant Staphylococcus aureus C14 measured after overnight incubation by broth double-dilution method; type: functional; summary of the method: as §1
Staphylococcus aureus [12] = test: Antibacterial activity against methicillin-resistant Staphylococcus aureus C16 measured after overnight incubation by broth double-dilution method; type: functional; summary of the method: as §1
Staphylococcus aureus [13] = test: Antibacterial activity against methicillin-resistant Staphylococcus aureus C19 measured after overnight incubation by broth double-dilution method; type: functional; summary of the method: as §1
Staphylococcus aureus [14] = test: Antibacterial activity against methicillin-resistant Staphylococcus aureus G1 measured after overnight incubation by broth double-dilution method; type: functional; summary of the method: as §1
Staphylococcus aureus [15] = test: Antibacterial activity against methicillin-resistant Staphylococcus aureus G6 measured after overnight incubation by broth double-dilution method; type: functional; summary of the method: as §1
Staphylococcus aureus [16] = test: Antibacterial activity against methicillin-resistant Staphylococcus aureus G12 measured after overnight incubation by broth double-dilution method; type: functional; summary of the method: as §1
Staphylococcus aureus [17] = test: Antibacterial activity against methicillin-resistant Staphylococcus aureus G14 measured after overnight incubation by broth double-dilution method; type: functional; summary of the method: as §1
Staphylococcus aureus [18] = test: Antibacterial activity against methicillin-resistant Staphylococcus aureus NRS4 measured after overnight incubation by broth double-dilution method; type: functional; summary of the method: as §1
Staphylococcus aureus [19] = test: Antibacterial activity against methicillin-resistant Staphylococcus aureus NRS51 measured after overnight incubation by broth double-dilution method; type: functional; summary of the method: as §1
Staphylococcus aureus [20] = test: Antibacterial activity against methicillin-resistant Staphylococcus aureus NRS77 measured after overnight incubation by broth double-dilution method; type: functional; summary of the method: as §1
Staphylococcus aureus [21] = test: Antibacterial activity against methicillin-resistant Staphylococcus aureus S14 measured after overnight incubation by broth double-dilution method; type: functional; summary of the method: as §1
Staphylococcus aureus [22] = test: Antibacterial activity against methicillin-resistant Staphylococcus aureus S17 measured after overnight incubation by broth double-dilution method; type: functional; summary of the method: as §1
Staphylococcus aureus [23] = test: Antibacterial activity against methicillin-resistant Staphylococcus aureus S22 measured after overnight incubation by broth double-dilution method; type: functional; summary of the method: as §1
Staphylococcus aureus [24] = test: Antibacterial activity against methicillin-resistant Staphylococcus aureus S24 measured after overnight incubation by broth double-dilution method; type: functional; summary of the method: as §1
Staphylococcus aureus [25] = test: Antibacterial activity against methicillin-resistant Staphylococcus aureus USA100 measured after overnight incubation by broth double-dilution method; type: functional; summary of the method: as §1
Staphylococcus aureus [26] = test: Antibacterial activity against methicillin-resistant Staphylococcus aureus USA200 measured after overnight incubation by broth double-dilution method; type: functional; summary of the method: as §1
Staphylococcus aureus [27] = test: Antibacterial activity against methicillin-resistant Staphylococcus aureus USA300 measured after overnight incubation by broth double-dilution method; type: functional; summary of the method: as §1
Staphylococcus aureus [28] = test: Antibacterial activity against methicillin-resistant Staphylococcus aureus USA600 measured after overnight incubation by broth double-dilution method; type: functional; summary of the method: as §1
[29] = test system: Staphylococcus epidermidis; test: Antibacterial activity against Staphylococcus epidermidis ATCC 35984 measured after overnight incubation by broth double-dilution method; type: functional; details: RP62A
Summary of the method: (§2)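 MIC by broth double-dilution in Mueller-Hinton medium. Re-testing at the time-kill inoculum used 1×10^6 CFU/mL.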

Enterococcus faecalis [30] = test: Antibacterial activity against Enterococcus faecalis ATCC 29212 measured after overnight incubation by broth double-dilution method; type: functional; summary of the method: as §2
Enterococcus faecalis [31] = test: Antibacterial activity against Enterococcus faecalis ATCC 49533 measured after overnight incubation by broth double-dilution method; type: functional; summary of the method: as §2
Enterococcus faecium = test: Antibacterial activity against Enterococcus faecium BM4105-RF measured after overnight incubation by broth double-dilution method; type: functional; summary of the method: as §1
Enterococcus = test: Antibacterial activity against Vancomycin-resistant Enterococcus measured after overnight incubation by broth double-dilution method; type: functional; summary of the method: as §1
Listeria monocytogenes = test: Antibacterial activity against Listeria monocytogenes ATCC 19115 measured after overnight incubation by broth double-dilution method; type: functional; summary of the method: as §2
[32] = test system: Mycolicibacterium smegmatis; test: Antibacterial activity against Mycobacterium smegmatis MC2-155 measured after overnight incubation by broth double-dilution method; type: functional; details: str. MC2 155; summary of the method: as §1
Staphylococcus aureus [33] = test: Bacteriostatic activity against methicillin-resistant Staphylococcus aureus S22 at 0.5 times MIC measured up to 3 to 6 hrs by time kill analysis; type: functional
Staphylococcus aureus [34] = test: Bacteriostatic activity against methicillin-resistant Staphylococcus aureus S22 at MIC measured up to 3 to 6 hrs by time kill analysis; type: functional
Staphylococcus aureus [35] = test: Bacteriostatic activity against methicillin-resistant Staphylococcus aureus S22 at 4 times MIC measured after 24 hrs by time kill analysis; type: functional
[36] = test system: Staphylococcus epidermidis RP62A; test: Inhibition of thioredoxin reductase in Staphylococcus epidermidis ATCC 35984 assessed as induction of ROS production at 1 to 4 times MIC measured after 1 hr by DCFH-DA staining-based fluorescence microscopic analysis
Summary of the method: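 Untreated cells served as the negative control and 1 mM H2O2 as the positive control. Cells were stained with DCFH-DA (40 µg/mL) and ROS were visualized by fluorescence microscopy.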

Staphylococcus aureus [37] = test: Antibacterial activity against methicillin-resistant Staphylococcus aureus S22 using 1 10^6CFU/ml measured after overnight incubation by broth double-dilution method; type: functional
[38] = Cytotoxicity against HEK293 cells assessed as cell death up to 10 ug/ml measured after 24 hrs by resazurin dye-based fluorescence analysis relative to untreated control; type: toxicity; details: human, hek293, 24 h

Compound	MIC (Staphylococcus aureus [1]) [µg/mL]	MIC (Staphylococcus aureus [2]) [µg/mL]	MIC (Staphylococcus aureus [3]) [µg/mL]	MIC (Staphylococcus aureus [4]) [µg/mL]	MIC (Staphylococcus aureus [5]) [µg/mL]	MIC (Staphylococcus aureus [6]) [µg/mL]	MIC (Staphylococcus aureus [7]) [µg/mL]	MIC (Staphylococcus aureus [8]) [µg/mL]	MIC (Staphylococcus aureus [9]) [µg/mL]	MIC (Staphylococcus aureus [10]) [µg/mL]	MIC (Staphylococcus aureus [11]) [µg/mL]	MIC (Staphylococcus aureus [12]) [µg/mL]	MIC (Staphylococcus aureus [13]) [µg/mL]	MIC (Staphylococcus aureus [14]) [µg/mL]	MIC (Staphylococcus aureus [15]) [µg/mL]	MIC (Staphylococcus aureus [16]) [µg/mL]	MIC (Staphylococcus aureus [17]) [µg/mL]	MIC (Staphylococcus aureus [18]) [µg/mL]	MIC (Staphylococcus aureus [19]) [µg/mL]	MIC (Staphylococcus aureus [20]) [µg/mL]	further results
CCCCCCn1sc2ccccc2c1=O	7.8 (≈ 33.1 µM)	3.9 (≈ 16.6 µM)	3.9 (≈ 16.6 µM)	2 (≈ 8.5 µM)	2 (≈ 8.5 µM)	3.9 (≈ 16.6 µM)	3.9 (≈ 16.6 µM)	3.9 (≈ 16.6 µM)	3.9 (≈ 16.6 µM)	3.9 (≈ 16.6 µM)	3.9 (≈ 16.6 µM)	7.8 (≈ 33.1 µM)	2 (≈ 8.5 µM)	0.5 (≈ 2.12 µM)	3.9 (≈ 16.6 µM)	2 (≈ 8.5 µM)	2 (≈ 8.5 µM)	3.9 (≈ 16.6 µM)	3.9 (≈ 16.6 µM)	3.9 (≈ 16.6 µM)	MIC (Staphylococcus aureus [21]): ≤ 0.25 µg/mL; MIC (Staphylococcus aureus [22]): 3.9 µg/mL (≈ 16.6 µM); MIC (Staphylococcus aureus [23]): 3.9 µg/mL (≈ 16.6 µM); MIC (Staphylococcus aureus [24]): 3.9 µg/mL (≈ 16.6 µM); MIC (Staphylococcus aureus [25]): 7.8 µg/mL (≈ 33.1 µM); MIC (Staphylococcus aureus [26]): 7.8 µg/mL (≈ 33.1 µM); MIC (Staphylococcus aureus [27]): 3.9 µg/mL (≈ 16.6 µM); MIC (Staphylococcus aureus [28]): 7.8 µg/mL (≈ 33.1 µM); MIC [29]: 2 µg/mL (≈ 8.5 µM); MIC (Enterococcus faecalis [30]): > 125 µg/mL; MIC (Enterococcus faecalis [31]): > 125 µg/mL; MIC (Enterococcus faecium): 7.8 µg/mL (≈ 33.1 µM); MIC (Enterococcus): 2 µg/mL (≈ 8.5 µM); MIC (Listeria monocytogenes): 3.9 µg/mL (≈ 16.6 µM); MIC [32]: 2 µg/mL (≈ 8.5 µM); Activity (Staphylococcus aureus [33]): Active; Activity (Staphylococcus aureus [34]): Active; Activity (Staphylococcus aureus [35]): Active; Activity [36]: Active; Activity (Staphylococcus aureus [37]): Active
O=c1c2ccccc2sn1-c1cccc2ccccc12	> 125	2 (≈ 7.21 µM)	0.5 (≈ 1.8 µM)	0.5 (≈ 1.8 µM)	1 (≈ 3.61 µM)	0.5 (≈ 1.8 µM)	2 (≈ 7.21 µM)	2 (≈ 7.21 µM)	0.5 (≈ 1.8 µM)	1 (≈ 3.61 µM)	2 (≈ 7.21 µM)	15.6 (≈ 56.2 µM)	0.5 (≈ 1.8 µM)	2 (≈ 7.21 µM)	0.5 (≈ 1.8 µM)	0.5 (≈ 1.8 µM)	2 (≈ 7.21 µM)	2 (≈ 7.21 µM)	1 (≈ 3.61 µM)	2 (≈ 7.21 µM)	MIC (Staphylococcus aureus [21]): ≤ 0.25 µg/mL; MIC (Staphylococcus aureus [22]): 1 µg/mL (≈ 3.61 µM); MIC (Staphylococcus aureus [23]): 1 µg/mL (≈ 3.61 µM); MIC (Staphylococcus aureus [24]): 0.5 µg/mL (≈ 1.8 µM); MIC (Staphylococcus aureus [25]): 0.5 µg/mL (≈ 1.8 µM); MIC (Staphylococcus aureus [26]): 2 µg/mL (≈ 7.21 µM); MIC (Staphylococcus aureus [27]): 2 µg/mL (≈ 7.21 µM); MIC (Staphylococcus aureus [28]): 2 µg/mL (≈ 7.21 µM); MIC [29]: 0.25 µg/mL (≈ 0.901 µM); MIC (Enterococcus faecalis [30]): > 125 µg/mL; MIC (Enterococcus faecalis [31]): > 125 µg/mL; MIC (Enterococcus faecium): > 125 µg/mL; MIC (Enterococcus): 0.5 µg/mL (≈ 1.8 µM); MIC (Listeria monocytogenes): 2 µg/mL (≈ 7.21 µM); MIC [32]: 1 µg/mL (≈ 3.61 µM); Activity [38]: > 20%
